Experimental data from ChEMBL document CHEMBL3792364, “Identification and biological activity of 6-alkyl-substituted 3-methyl-pyridine-2-carbonyl amino dimethyl-benzoic acid EP4 antagonists” (Bioorg Med Chem Lett, 2016).

Experiments:
[1] = target: T1, Prostaglandin E2 receptor EP4 subtype (Homo sapiens, UniProt P35408); assay: Antagonist activity against EP4 in human whole blood assessed as reversal of PGE2-mediated suppression of LPS-induced TNF-alpha production preincubated for 30 mins followed by LPS stimulation measured after 20 to 24 hrs by enzyme immunoassay; type: tissue-based
T1 sequence (P35408 whole entry): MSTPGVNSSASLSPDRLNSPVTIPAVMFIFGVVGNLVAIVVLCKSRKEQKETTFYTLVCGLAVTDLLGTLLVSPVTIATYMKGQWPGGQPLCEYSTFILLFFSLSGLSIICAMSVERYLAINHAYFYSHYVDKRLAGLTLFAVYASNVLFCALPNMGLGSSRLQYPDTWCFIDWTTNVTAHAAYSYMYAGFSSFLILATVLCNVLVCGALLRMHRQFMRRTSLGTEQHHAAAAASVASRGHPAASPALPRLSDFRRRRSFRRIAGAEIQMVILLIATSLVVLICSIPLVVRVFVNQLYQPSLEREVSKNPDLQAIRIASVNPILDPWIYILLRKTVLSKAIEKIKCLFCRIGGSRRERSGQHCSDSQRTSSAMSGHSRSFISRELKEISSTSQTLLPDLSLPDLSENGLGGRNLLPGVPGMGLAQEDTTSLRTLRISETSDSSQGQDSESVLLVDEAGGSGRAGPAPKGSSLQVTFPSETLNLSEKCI
Outline: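 Pooled blood from donors free of NSAIDs or celecoxib for 48 h and of glucocorticoids for 2 weeks. Blood pretreated 30 min at 37 °C, 5% CO2 with compound in DMSO (7-point curve, triplicate). LPS […] ± 10 nM PGE2 (final) added, then incubated 20–24 h. Plasma TNFα read at A450-A650. IC50 from sigmoidal nonlinear fit; geometric mean of independent runs.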

[2] = target: T1, Prostaglandin E2 receptor EP4 subtype; assay: Antagonist activity against human EP4 expressed in HEK293 cells assessed as inhibition of PGE2-stimulated production of cAMP incubated for 20 mins by HTRF assay; type: functional, cell-based

Row | IC50 [1] [nM] | IC50 [2] [nM] | SMILES
1 | 1160 | 1.61 | Cc1ccc(N2CCC(F)(F)CC2)nc1C(=O)Nc1c(C)cc(C(=O)O)cc1C
2 |  | 87.9 | Cc1ccc(N2CCC(C)(O)CC2)nc1C(=O)Nc1c(C)ccc(C(=O)O)c1C
